Assay outcomes as filed in PubChem BioAssay.
Most compounds without a hit are left out; they make up all but 2.3% or so of the library.
OXTR agonist: human OXTR agonists, primary screen, fluorescence, CHO-OTR cells, Fluo-8 calcium. Oxytocin receptor (Homo sapiens), P30559. Fluo-8 calcium fluorescence; normalized: DMSO 0%, oxytocin 100%. activation, % at 3 µM. 320,000 tested, 0.32% active. AID 2435, 2010;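 active = activation above the mean of all tested compounds plus 3 SD, cutoff set per screening run, cut at about 20% in these data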;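 note: peak over basal fluorescence ratio from a 100 s FLIPR kinetic read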
TAAR1 antagonist: human TAAR1 antagonists, primary screen, Fluo-8 calcium fluorescence, CHO RD-HGA16 cells; Trace amine-associated receptor 1 (Homo sapiens), Q96RJ0; antagonist; inhibition, % at 3 µM; 360,000 tested, 1.5% active; AID 624466, 2012;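 active = inhibition above a per-plate cutoff, the mean inhibition of test compounds on that plate plus 3 SD, cut at about 49% in these data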;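 note: 0% = DMSO plus EC80 beta-PEA response and 100% = DMSO alone without agonist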
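Assay system: RD-HGA16 CHO cells with stable hTAAR1 and Gα16 / Reagent: EC80 β-phenethylamine stimulus / Doses: 3 µM, single point / Timing: dye loading 75 min at 37 °C, then 30 min room temperature / Measured by: Fluo-8 intracellular calcium dye fluorescence, real-time kinetic reads / Controls: vehicle wells and EC80 agonist wells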
TAAR1 agonist: human TAAR1 agonists, primary screen, Fluo-8 calcium fluorescence, CHO RD-HGA16 cells. Trace amine-associated receptor 1 (Homo sapiens), Q96RJ0. vehicle wells 0%, saturating PEA agonist 100%. activation, % at 3 µM. 360,000 tested, 0.99% active. AID 624467, 2012;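 active = activation above the mean activation of all test compounds in the run plus 3 SD, cut at about 38% in these data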
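Test system: RD-HGA16 (CHO) cells co-expressing Gα16 and hTAAR1 / Benchmarks: DMSO vehicle as 0%, PEA at EC100 as 100% / Repeats: no replicates (n 1) / Measure: % activation from peak over basal fluorescence ratio, DMSO-to-PEA scaled / Timing: 17-24 h plating, Fluo-8 75 min 37 °C, 30 min RT / Technique: kinetic Fluo-8 calcium fluorescence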
V1R ag counter: agonists of human V1a receptor, primary screen, counter-screen for OXTR agonist project, fluorescence, CHO-V1R cells. Vasopressin V1a receptor (Homo sapiens), P37288. Fluo-8 calcium fluorescence, agonist mode; 0% DMSO, 100% 3 nM vasopressin. activation, % at 3 µM. 320,000 tested, 0.25% active. AID 2797, 2010;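 active = activation above the mean activation of all tested compounds plus 3 SD, per screening run, cut at about 20% in these data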;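 note: signal is peak over basal fluorescence ratio across a 100 second FLIPR read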
Target sequence (P37288 whole entry, looked up): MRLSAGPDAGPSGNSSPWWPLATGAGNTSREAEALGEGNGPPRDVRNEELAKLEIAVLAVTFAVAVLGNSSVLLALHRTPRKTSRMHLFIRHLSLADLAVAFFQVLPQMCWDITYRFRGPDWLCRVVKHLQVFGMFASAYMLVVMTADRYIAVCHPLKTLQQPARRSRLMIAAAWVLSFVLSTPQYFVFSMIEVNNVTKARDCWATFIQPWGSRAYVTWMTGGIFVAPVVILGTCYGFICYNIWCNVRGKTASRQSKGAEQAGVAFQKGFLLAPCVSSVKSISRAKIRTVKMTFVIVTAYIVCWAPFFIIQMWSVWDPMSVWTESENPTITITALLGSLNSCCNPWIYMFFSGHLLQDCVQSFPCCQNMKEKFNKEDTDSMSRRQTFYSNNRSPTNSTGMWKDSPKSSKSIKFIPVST
OXTR potentiator: human OXTR potentiators, primary screen, fluorescence, CHO-OTR cells, Fluo-8 calcium. Oxytocin receptor (Homo sapiens), P30559. Fluo-8 calcium fluorescence, potentiator mode; 0% = oxytocin EC15, 100% = EC100. activation, % at 3 µM. 320,000 tested, 0.061% active. AID 2445, 2010;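 active = activation above that plate's cutoff, the mean activation of tested compounds plus 3 SD, cut at about 6.6% in these data, passing the limit was not always enough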;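 note: 100% uses oxytocin at 75 nM as the full agonist control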
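Replication – single well per compound, singlicate · Assay system – CHO cell line stably expressing human OTR · Timing – 6 min pre-incubation, 100 s read · Measure – normalized max/min fluorescence ratio, % activation · Doses – 3.0 µM, one dose · Detection – Fluo-8 calcium dye fluorescence · Probe or stimulus – oxytocin near EC15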
* marks the source's active call; other numbers are inactive results; · = no result shown; ! = not confirmed by another sample.

SMILES	OXTR agonist	TAAR1 antagonist	TAAR1 agonist	V1R ag counter	OXTR potentiator
CCC(=NCCc1c[nH]c2ccccc12)c1c(O)n(C)c(=O)n(C)c1=O	18.6	49.5*	13.4	10.0	-6.5
COc1ccc(C(c2nnnn2-c2ccc3c(c2)OCCO3)N2CCC(n3c(=O)[nH]c4ccccc43)CC2)cc1 (stereo not given)	·	58.9*	20.4	·	·
COc1cccc(C(c2nnnn2Cc2ccccc2)N2CCC3(CC2)C(=O)NCN3c2ccccc2)c1OC (stereo not given)	·	53.6*	8.1	·	·
CC(=NCCc1ccccc1)c1c(O)n(C)c(=O)n(C)c1=O	-1.4	-25.5	43.0*	3.0	-4.5
C[C@]12C[C@H](O)[C@@H](O)C[C@@H]1CC[C@@H]1[C@@H]2CC[C@]2(C)C(=O)CC[C@@H]12	·	50.6*	10.8	·	·
CN1CC(C(=O)c2cccs2)C(c2ccc(Cl)cc2)C1 (stereo not given)	2.3	-23.0	0.9	1.3	-0.5
O=C(Cn1cnc2sc3c(c2c1=O)CCCC3)NCCC(=O)N1CCC2(CC1)OCCO2	-0.4	-3.6	1.8	-0.1	-2.4
COc1ccc(-n2nnnc2C(CCSC)N2CCC(n3c(=O)[nH]c4ccccc43)CC2)cc1 (stereo not given)	·	55.1*	13.8	·	·
COc1cc(C(O)CN)ccc1O (stereo not given)	-0.3	-8.1	20.6	0.8	-7.2
C[C@H]1CNCCN1c1ccc(N2CC[C@@H](O)C2)c(C#N)c1	·	-21.1	2.2	·	·
Nc1ccncc1	6.0	-5.0	1.6	-0.3	-13.2
O=c1[nH]c2ccccc2n1C1CCN(C(CCc2ccccc2)c2nnnn2-c2ccc3c(c2)OCCO3)CC1 (stereo not given)	·	55.0*	7.2	·	·
COC(=O)C1=C(c2cccc(OCc3ccccc3)c2)C[C@@H]2CC[C@H]1N2C(=O)NCCN1CCOCC1	-0.5	0.8	0.4	-0.9	-5.1
CS(=O)(=O)c1ccc(C2=C(CNC(=O)c3cccs3)[C@H]3CC[C@@H](C2)N3CCOc2ccccc2)cc1	·	2.6	0.5	·	·
NC(Cc1ccc(F)cc1)c1csc(Nc2ccccn2)n1 (stereo not given)	·	8.2	39.7*	·	·
O=C(O)CC[N+](=O)[O-]	-1.1	-5.5	1.2	-0.3	-7.3
COC(=O)C1=C(c2ccc(F)cc2OCc2ccccc2)C[C@@H]2CC[C@H]1N2C(=O)NCc1ccc(Br)cc1	2.3	51.1*	12.1	3.1	-3.8
COC(=O)C(O)(c1ccc(NC(=S)NC(=O)c2ccc(Cl)cc2Cl)c(C)c1)C(F)(F)F (stereo not given)	29.3*	71.6*	34.2	21.7*	-13.8
CN(C(=O)COC(=O)c1cn(C)c2ccccc12)C1CCCCC1	-0.2	9.2	16.4	0.6	-8.0
O=C1NC(=O)N(c2ccccc2F)C(=O)/C1=C/c1ccc(Sc2nc3ccccc3[nH]2)o1	39.0*	56.8*	74.3*	28.0*	-11.9
NC(Cc1ccccc1)c1csc(Nc2ccccn2)n1 (stereo not given)	·	12.2	6.3	·	·
CCOc1cc2c(cc1OCC)-n1cccc1C(c1cc(OC)ccc1F)NC2 (stereo not given)	0.4	-15.1	3.3	-1.5	-1.2
C[C@]12CC[C@H](O)CC1=CC[C@@H]1[C@@H]2CC[C@]2(C)C(=O)CC[C@@H]12	-1.4	-20.7	6.7	0.9	-9.0
COC(=O)C1=C(c2ccc(C(C)=O)cc2)C[C@@H]2CC[C@H]1N2C(=O)NCc1ccc(C(F)(F)F)cc1	44.6*	·	·	33.0*	-9.8
CSCCC(c1nnnn1-c1ccc2c(c1)OCCO2)N1CCC2(CC1)C(=O)NCN2c1ccccc1 (stereo not given)	·	53.5*	16.9	·	·
SMILES	OXTR agonist	TAAR1 antagonist	TAAR1 agonist	V1R ag counter	OXTR potentiator
NNP(=O)(CC(=O)c1ccccc1)c1ccccc1 (stereo not given)	0.4	-9.3	1.9	-0.3	-13.4
CC1=NCCc2c1[nH]c1cc(O)ccc21	42.9*	-0.8	25.9	29.7*	-11.7
O=C1NC(=S)N(c2ccc(Br)cc2)C(=O)/C1=C/N1CCN(C(=O)c2ccco2)CC1	2.3	10.8	32.2	2.4	-19.1
N#CC(C#N)=NNc1ccc(-n2ccc(C(F)(F)F)n2)cc1	24.4*	9.1	5.5	14.1	-20.7
COC(=O)C(O)(c1ccc(NC(=S)NC(=O)c2ccc(Cl)cc2Cl)cc1)C(F)(F)F (stereo not given)	19.0	54.3*	47.7*	18.0	-10.6
COc1ccc2c3c([nH]c2c1)C(C)=NCC3	-0.1	-9.8	1.4	1.1	-5.2
Cc1cc(C)cc(-n2c(C)cc(/C=C3\C(=O)NC(=O)N(C)C3=O)c2C)c1	-1.1	-16.1	38.0*	-0.3	-8.4
CCCCc1nc(N2CCNCC2)c(C#N)c2c1CSC(C)(C)C2	-1.3	16.8	40.5*	-1.2	-11.2
C[C@]12CC[C@H](O)CC1=CCC1C2CC[C@]2(C)C(=O)[C@H](Br)CC12 (stereo not given in full)	5.8	58.6*	11.9	7.0	-8.6
NCCc1ccccc1	0.9	81.3*	91.9*	0.1	-0.8
CC1CN=C(NC(C)c2ccccc2)S1 (stereo not given)	-0.6	-5.8	5.4	0.4	-1.1
Clc1ccc(COC(Cn2ccnc2)c2ccc(Cl)cc2Cl)c(Cl)c1 (stereo not given)	1.4	53.1*!	18.8	0.1	-4.0
COc1ccc(C(c2nnnn2Cc2ccccc2)N2CCC3(CC2)C(=O)NCN3c2ccccc2)cc1 (stereo not given)	·	4.3	3.3	·	·
CCOC(=O)C(O)(c1ccc(NC(=O)Oc2ccccc2)cc1)C(F)(F)F (stereo not given)	-0.6	5.8	3.6	0.7	-3.8
Cc1ccc2nc(-c3ccc(CN4CCC(n5c(=O)[nH]c6ccccc65)CC4)cc3)c(-c3ccccc3)nc2c1	·	42.3	0.0	·	·
Cc1cc(/C=C2\C(=O)NC(=O)N(c3cccc(F)c3)C2=O)c(C)n1-c1cc(C(=O)O)cc(C(=O)O)c1	0.3	-16.4	11.9	1.1	-2.1
NC(Cc1ccc(Cl)cc1)c1csc(Nc2ccccn2)n1 (stereo not given)	·	28.5	43.9*	·	·
COC(=O)C1=C(c2cc3ccccc3s2)C[C@@H]2CC[C@H]1N2C(=O)NCc1ccco1	-1.1	-0.8	7.9	-0.7	-6.4
O=C1NC(=S)N(c2ccccc2)C(=O)C1C(c1ccncc1)C1C(=O)NC(=S)N(c2ccccc2)C1=O (stereo not given)	-0.6	-7.4	3.7	1.7	-3.8
